Assay results reported in ChEMBL document CHEMBL1146375, “Synthetic studies on novel benzimidazolopeptides with antimicrobial, cytotoxic and anthelmintic potential” (2007).
Converted amounts (≈) assume the structure as drawn. Residues, ends and D or L forms follow the SMILES beside them. *: point of attachment. X1 = Cc1cc2nc(-c3ccc(O)c(C(=O)*)c3)[nH]c2cc1C

Columns and labels:
Bacillus subtilis [1] = test: Antibacterial activity against Bacillus subtilis NCIM 2063 after 18 hrs by tube dilution method; format: functional; settings: NCIM 2063, 18 h
How it was run: (§1)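 Tube dilution MIC. Stock diluted in sterile broth to seven concentrations from 200 to 3.1 […]. Each tube inoculated with one loopful of test bacterium and incubated 18 h at 37 °C. MIC read from presence or absence of growth.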

Trichophyton benhamiae [2] = test: Antifungal activity against Trichophyton mentagrophytes MUCC 665 after 48 hrs by tube dilution method; format: functional, Arthroderma benhamiae
How it was run: (§2)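 Tube dilution MIC as for bacteria (seven concentrations, 200–3.1 […]), with DMSO in place of DMF. Tubes inoculated with fungal culture and incubated 48 h at 37 °C. MIC read from presence or absence of growth.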

[3] = Growth inhibition of EAC cells at 250 ug/mL after 3 hrs; format: functional; settings: Mus musculus, Ehrlich
How it was run: (§3)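 DLA and EAC cells passaged intraperitoneally in albino mice, harvested after 15–20 days and adjusted to 1 × 10⁶ cells/mL. Dilutions in Dulbecco's medium (500–31.25, some down to 3.91 µg/mL; 5-FU reference) mixed 1:1 with cells and held 3 h at 37 °C. Trypan blue exclusion gave % growth inhibition; CTC50 by graphical extrapolation.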

[4] = Growth inhibition of EAC cells at 31.25 ug/mL after 3 hrs; format: functional; settings: Mus musculus, Ehrlich; how it was run: as §3
Trichophyton benhamiae [5] = test: Antifungal activity against Trichophyton mentagrophytes MUCC 665 after 48 hrs by disc diffusion method; format: functional, Arthroderma benhamiae
How it was run: (§4)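 Agar well diffusion on plates inoculated with spore suspension in normal saline from cultures on Sabouraud's broth. Wells punched and loaded with test samples or griseofulvin at 10 mg mL^-1, with DMSO as negative control. Incubated 48 h at 37 °C.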

[6] = Growth inhibition of DLA cells at 250 ug/mL after 3 hrs; format: functional; settings: Mus musculus; how it was run: as §3
[7] = Growth inhibition of DLA cells at 62.5 ug/mL after 3 hrs; format: functional; settings: Mus musculus; how it was run: as §3
Candida albicans [8] = test: Antifungal activity against Candida albicans MUCC 29 after 48 hrs by disc diffusion method; format: functional; how it was run: as §4
[9] = Growth inhibition of DLA cells at 31.25 ug/mL after 3 hrs; format: functional; settings: Mus musculus; how it was run: as §3
Eudrilus [10] = test: Anthelmintic activity against Eudrilus sp. assessed as mean paralyzing time; format: functional
How it was run: (§5)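 Earthworms exposed to test suspensions at 2 mg mL^-1 (0.2% w/v), made by triturating compound with Tween 80 (0.5%) and distilled water, then mechanically stirred 30 min. Mebendazole suspension prepared alike as reference. Paralysis and death times recorded; death confirmed by no movement in 50 °C water. Means from triplicate sets.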

Pontoscolex corethrurus [11] = test: Anthelmintic activity against Pontoscolex corethrurus ICARBC 408 assessed as mean paralyzing time; format: functional; how it was run: as §5
[12] = Anthelmintic activity against Megascoplex konkanensis ICARBC 211 assessed as mean death time; format: functional; how it was run: as §5
Microsporum audouinii [13] = test: Antifungal activity against Microsporum audouinii MUCC 545 after 48 hrs by tube dilution method; format: functional; how it was run: as §2
Bacillus subtilis [14] = test: Antibacterial activity against Bacillus subtilis NCIM 2063 after 18 hrs by disc diffusion method; format: functional
How it was run: (§6)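 Modified Kirby-Bauer disc diffusion. Plates inoculated with spore suspension (about 6 × 10⁴ spores mL^-1). Sterile 6 mm paper discs carried test samples at 10 mg mL^-1; ciprofloxacin disc as reference, DMF disc as negative control. Plates held 18 h at 37 °C. Inhibition zone diameters (mm) averaged over triplicate sets.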

[15] = Growth inhibition of DLA cells at 500 ug/mL after 3 hrs; format: functional; settings: Mus musculus; how it was run: as §3
Eudrilus [16] = test: Anthelmintic activity against Eudrilus sp. assessed as mean death time; format: functional
How it was run: (§7)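 Earthworms exposed to test suspensions at 2 mg mL−1, prepared by triturating compound with Tween 80 (0.5%) and distilled water, stirring 30 min, then diluting to 0.2% w/v. Mebendazole suspension was made the same way. Death was confirmed by moving worms into 50 °C warm water and looking for movement. Mean death time (min) taken from triplicate sets.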

Staphylococcus aureus [17] = test: Antibacterial activity against Staphylococcus aureus NCIM 2079 after 18 hrs by tube dilution method; format: functional; settings: NCIM 2079, 18 h; how it was run: as §1
Staphylococcus aureus [18] = test: Antibacterial activity against Staphylococcus aureus NCIM 2079 after 18 hrs by disc diffusion method; format: functional; how it was run: as §6
[19] = Growth inhibition of EAC cells at 125 ug/mL after 3 hrs; format: functional; settings: Mus musculus, Ehrlich; how it was run: as §3
Escherichia coli [20] = test: Antibacterial activity against Escherichia coli NCIM 2065 after 18 hrs by disc diffusion method; format: functional; how it was run: as §6
Pseudomonas aeruginosa [21] = test: Antibacterial activity against Pseudomonas aeruginosa NCIM 2034 after 18 hrs by tube dilution method; format: functional; settings: NCIM 2034, 18 h; how it was run: as §1
[22] = Anthelmintic activity against Megascoplex konkanensis ICARBC 211 assessed as mean paralyzing time; format: functional; how it was run: as §5
Escherichia coli [23] = test: Antibacterial activity against Escherichia coli NCIM 2065 after 18 hrs by tube dilution method; format: functional; settings: NCIM 2065, 18 h
Aspergillus niger = test: Antifungal activity against Aspergillus niger MUCC 177 after 48 hrs by disc diffusion method; format: functional; how it was run: as §4
[24] = Growth inhibition of DLA cells at 125 ug/mL after 3 hrs; format: functional; settings: Mus musculus; how it was run: as §3
[25] = Growth inhibition of EAC cells at 500 ug/mL after 3 hrs; format: functional; settings: Mus musculus, Ehrlich; how it was run: as §3
[26] = Growth inhibition of EAC cells after 3 hrs; format: functional; settings: Mus musculus, Ehrlich; how it was run: as §3
Pseudomonas aeruginosa [27] = test: Antibacterial activity against Pseudomonas aeruginosa NCIM 2034 after 18 hrs by disc diffusion method; format: functional; how it was run: as §6
Pontoscolex corethrurus [28] = test: Anthelmintic activity against Pontoscolex corethrurus ICARBC 408 assessed as mean death time; format: functional; how it was run: as §7
Microsporum audouinii [29] = test: Antifungal activity against Microsporum audouinii MUCC 545 after 48 hrs by disc diffusion method; format: functional; how it was run: as §4
Candida albicans [30] = test: Antifungal activity against Candida albicans MUCC 29 after 48 hrs by tube dilution method; format: functional; how it was run: as §2
[31] = Growth inhibition of EAC cells at 62.5 ug/mL after 3 hrs; format: functional; settings: Mus musculus, Ehrlich; how it was run: as §3
[32] = Growth inhibition of DLA cells after 3 hrs; format: functional; settings: Mus musculus; how it was run: as §3
[33] = Growth inhibition of EAC cells at 3.91 ug/mL after 3 hrs; format: functional; settings: Mus musculus, Ehrlich; how it was run: as §3
[34] = Growth inhibition of EAC cells at 7.81 ug/mL after 3 hrs; format: functional; settings: Mus musculus, Ehrlich; how it was run: as §3
[35] = Growth inhibition of DLA cells at 3.91 ug/mL after 3 hrs; format: functional; settings: Mus musculus; how it was run: as §3
[36] = Growth inhibition of DLA cells at 7.81 ug/mL after 3 hrs; format: functional; settings: Mus musculus; how it was run: as §3
[37] = Growth inhibition of EAC cells at 15.63 ug/mL after 3 hrs; format: functional; settings: Mus musculus, Ehrlich; how it was run: as §3
[38] = Growth inhibition of DLA cells at 15.63 ug/mL after 3 hrs; format: functional; settings: Mus musculus; how it was run: as §3

SMILES	MIC (Bacillus subtilis [1]) [µg/mL]	MIC (Trichophyton benhamiae [2]) [µg/mL]	inhibition at 31.25 µg/mL [4] [%]	inhibition zone (IZ) (Trichophyton benhamiae [5]) [mm]	inhibition at 62.5 µg/mL [7] [%]	inhibition zone (IZ) (Candida albicans [8]) [mm]	inhibition at 31.25 µg/mL [9] [%]	Time (Eudrilus [10]) [min]	Time (Pontoscolex corethrurus [11]) [min]	TIME [12] [h]	MIC (Microsporum audouinii [13]) [µg/mL]	inhibition zone (IZ) (Bacillus subtilis [14]) [mm]	Time (Eudrilus [16]) [min]	MIC (Staphylococcus aureus [17]) [µg/mL]	inhibition zone (IZ) (Staphylococcus aureus [18]) [mm]	inhibition zone (IZ) (Escherichia coli [20]) [mm]	MIC (Pseudomonas aeruginosa [21]) [µg/mL]	TIME [22] [h]	MIC (Escherichia coli [23]) [µg/mL]	inhibition zone (IZ) (Aspergillus niger) [mm]	also measured
Cc1cc2nc(-c3c(I)cc(C(=O)N[C@@H](Cc4cnc[nH]4)C(=O)N4CCC[C@H]4C(=O)O)cc3I)[nH]c2cc1C	6 (≈ 7.98 µM)	6 (≈ 7.98 µM)	7.14	13	28.9	25	13.2	13.37	17.38	0.373	25 (≈ 33.2 µM)	16	23.86	12.5 (≈ 16.6 µM)	13	18	6 (≈ 7.98 µM)	0.228	12.5 (≈ 16.6 µM)	14	inhibition at 250 µg/mL [3]: 28.6%; inhibition at 250 µg/mL [6]: 42.1%; inhibition at 500 µg/mL [15]: 52.6%; inhibition at 125 µg/mL [19]: 10.7%; inhibition at 125 µg/mL [24]: 34.2%; inhibition at 500 µg/mL [25]: 35.7%; CC50 [26]: > 665 µM; inhibition zone (IZ) (Pseudomonas aeruginosa [27]): 27 mm; Time (Pontoscolex corethrurus [28]): 29.33 min; inhibition zone (IZ) (Microsporum audouinii [29]): 10 mm; MIC (Candida albicans [30]): 6 µg/mL (≈ 7.98 µM); inhibition at 62.5 µg/mL [31]: 10.7%; CC50 [32]: 583 µM
CC(C)[C@H](NC(=O)c1cc(-c2nc3ccc([N+](=O)[O-])cc3[nH]2)ccc1O)C(=O)N[C@@H](Cc1ccccc1)C(=O)N[C@@H](Cc1cnc[nH]1)C(=O)O	6 (≈ 8.79 µM)	6 (≈ 8.79 µM)	3.57	13	21	19	10.5	11.55	11.87	0.326	12.5 (≈ 18.3 µM)	13	21.72	12.5 (≈ 18.3 µM)	11	16	12.5 (≈ 18.3 µM)	0.174	12.5 (≈ 18.3 µM)	19	inhibition at 250 µg/mL [3]: 7.14%; inhibition at 250 µg/mL [6]: 28.9%; inhibition at 500 µg/mL [15]: 42.1%; inhibition at 125 µg/mL [19]: 7.14%; inhibition at 125 µg/mL [24]: 26.3%; inhibition at 500 µg/mL [25]: 10.7%; CC50 [26]: > 718 µM; inhibition zone (IZ) (Pseudomonas aeruginosa [27]): 24 mm; Time (Pontoscolex corethrurus [28]): 22.79 min; inhibition zone (IZ) (Microsporum audouinii [29]): 12 mm; MIC (Candida albicans [30]): 6 µg/mL (≈ 8.79 µM); inhibition at 62.5 µg/mL [31]: 3.57%; CC50 [32]: > 718 µM
Cc1cc2nc(-c3ccc(O)c(C(=O)NCC(=O)N[C@@H](Cc4c[nH]c5ccccc45)C(=O)NCC(=O)N[C@@H](Cc4cnc[nH]4)C(=O)O)c3)[nH]c2cc1C (X1-GWGH-OH)	6 (≈ 8.34 µM)	6 (≈ 8.34 µM)	92.8	16	100	20	100	10.89	12.22	0.289	6 (≈ 8.34 µM)	14	19.83	12.5 (≈ 17.4 µM)	10	18	6 (≈ 8.34 µM)	0.155	12.5 (≈ 17.4 µM)	16	inhibition at 3.91 µg/mL [33]: 10.7%; inhibition at 7.81 µg/mL [34]: 46.4%; inhibition at 3.91 µg/mL [35]: 44.7%; CC50 [26]: 12 µM; inhibition at 7.81 µg/mL [36]: 60.5%; inhibition zone (IZ) (Pseudomonas aeruginosa [27]): 24 mm; inhibition at 15.63 µg/mL [37]: 75%; Time (Pontoscolex corethrurus [28]): 24.52 min; inhibition at 15.63 µg/mL [38]: 81.6%; inhibition zone (IZ) (Microsporum audouinii [29]): 11 mm; MIC (Candida albicans [30]): 6 µg/mL (≈ 8.34 µM); inhibition at 62.5 µg/mL [31]: 100%; CC50 [32]: 6.15 µM
